Active and inactive are the calls of the source. The rule behind the calls is not given here.
Tests used:
A549 [1] = assay: Cell cycle arrest in human A549 cells assessed as accumulation at G2/M phase at 25 uM after 48 hrs by propidium iodide staining based flow cytometry (reference value: 23.4 %); format: functional
How it was run: (§1)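 A549 cells exposed 48 h to derivative (25 µM), collected, fixed overnight in 70% ethanol, then stained 30 min at room temperature with 50 µg/mL propidium iodide, 200 µg/mL RNase A and 0.3% Triton X-100. Flow cytometry gave sub-G1, G0/G1, S and G2/M fractions; profile from 3 independent experiments.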

A549 [2] = assay: Cell cycle arrest in human A549 cells assessed as accumulation at S phase at 25 uM after 48 hrs by propidium iodide staining based flow cytometry (reference value: 9.3 %); format: functional; how it was run: as §1
ASPC1 = assay: Cytotoxicity against human AsPC1 cells assessed as cell growth inhibition after 48 hrs by MTT assay; format: functional, cell-based; conditions: ASPC1, 48 h
How it was run: (§2)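 Cells seeded in 96-well plates (MDA-MB-231, A549, AsPC-1 5×10^3; PC-3 8×10^3; HCT116 1×10^4 per well), attached 24 h in RPMI-1640 with 10% fetal calf serum at 37°C, 5% CO2. Serially diluted compound (final 0–400 μM, DMSO <0.1%) added for 48 h; 5-FU positive control. MTT read at 560 nm, triplicate; viability = treated/vehicle mean OD.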

MDA-MB-231 = assay: Cytotoxicity against human MDA-MB-231 cells assessed as cell growth inhibition after 48 hrs by MTT assay; format: functional, cell-based; conditions: MDA-MB-231, 48 h; how it was run: as §2
A549 [3] = assay: Cell cycle arrest in human A549 cells assessed as accumulation at G0/G1 phase at 25 uM after 48 hrs by propidium iodide staining based flow cytometry (reference value: 68.1 %); format: functional; how it was run: as §1
[4] = Cytotoxicity against human HCT116 cells assessed as cell growth inhibition after 48 hrs by MTT assay; format: functional, cell-based; conditions: HCT-116, 48 h; how it was run: as §2
A549 [5] = assay: Cytotoxicity against human A549 cells assessed as cell growth inhibition after 48 hrs by MTT assay; format: functional, cell-based; conditions: A549, 48 h; how it was run: as §2
[6] = Cytotoxicity against human PC3 cells assessed as cell growth inhibition after 48 hrs by MTT assay; format: functional, cell-based; conditions: PC-3, 48 h; how it was run: as §2
A549 [7] = assay: Induction of apoptosis in human A549 cells assessed as viable cells at 25 uM after 48 hrs by Annexin V-FITC/propidium iodide staining based flow cytometry (reference value: 98.2 %); format: functional; conditions: A549, 48 h, read-out: Activity
A549 [8] = assay: Induction of apoptosis in human A549 cells assessed as early apoptotic cells at 25 uM after 48 hrs by Annexin V-FITC/propidium iodide staining based flow cytometry (reference value: 0.5 %); format: functional
A549 [9] = assay: Induction of apoptosis in human A549 cells assessed as late apoptotic cells at 25 uM after 48 hrs by Annexin V-FITC/propidium iodide staining based flow cytometry (reference value: 1.2 %); format: functional
A549 [10] = assay: Induction of apoptosis in human A549 cells assessed as necrotic cells at 25 uM after 48 hrs by Annexin V-FITC/propidium iodide staining based flow cytometry (reference value: 0.1 %); format: functional
A549 [11] = assay: Induction of apoptosis in human A549 cells assessed as increase in caspase 3/7 activity at 25 uM after 48 hrs by Caspase-Glo 3/7 assay relative to control; format: functional
How it was run: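 A549 cells (8×10^3) plated in duplicate in 96-well plates, treated 25 µM for 48 h. Caspase-Glo 3/7 luminescence read after 1 h with substrate; blank (medium plus reagent) subtracted; fold increase = treated/control reading; mean ± 1 SD.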

| Structure (SMILES) | Activity (A549 [1]) [%] | Activity (A549 [2]) [%] | IC50 (ASPC1) [µM] | IC50 (MDA-MB-231) [µM] | Activity (A549 [3]) [%] | IC50 [4] [µM] | IC50 (A549 [5]) [µM] | IC50 [6] [µM] | viability at 25 µM (A549 [7]) [%] | Activity (A549 [8]) [%] | Activity (A549 [9]) [%] | Activity (A549 [10]) [%] | Activity (A549 [11]) | fold change (FC) (A549 [11]) |
| --- | --- | --- | --- | --- | --- | --- | --- | --- | --- | --- | --- | --- | --- | --- |
| CN1CCN(C(=O)COc2ccc3c(=O)c4ccc(OCC(=O)N5CCN(C)CC5)cc4oc3c2)CC1 | 24.2 | 10.1 | > 400 | > 400 | 66.4 | > 400 | > 400 | > 400 | 94.1 | 0.7 | 2.5 | 2.7 |  |  |
| O=C(COc1ccc2c(=O)c3ccc(OCC(=O)NCC4CCCO4)cc3oc2c1)NCC1CCCO1 (stereo not given) | 26.3 | 9.5 | > 400 | > 400 | 64.6 | > 400 | > 400 | 249 | 96.5 | 0.5 | 1.2 | 1.8 |  |  |
| Cc1c(OCC(=O)N2CC(C)OC(C)C2)ccc2c(=O)c3ccc(OCC(=O)N4CC(C)OC(C)C4)cc3oc12 (stereo not given) | 24 | 9.7 | 116 | 385 | 66.9 | 141 | 295 | 214 | 98.3 | 0.7 | 0.8 | 0.2 |  |  |
| Cc1c(OCC(=O)NCC2CCCO2)ccc2c(=O)c3ccc(OCC(=O)NCC4CCCO4)cc3oc12 (stereo not given) | 13 | 13.2 | 78.7 | 98.4 | 74.6 | 33.8 | 27.5 | 34.5 | 95.4 | 1.2 | 2.5 | 0.9 | inactive |  |
| Cc1c(OCC(=O)NC2CCCCC2C)ccc2c(=O)c3ccc(OCC(=O)NC4CCCCC4C)cc3oc12 (stereo not given) | 29.1 | 9.4 | 15.4 | 11 | 61.8 | 18.3 | 22.3 | 23.3 | 93.6 | 3.1 | 2.4 | 1 | inactive |  |
| CC1CCCC(C)N1C(=O)COc1ccc2c(=O)c3ccc(OCC(=O)N4C(C)CCCC4C)cc3oc2c1 (stereo not given) | 33.5 | 9.8 | 13.8 | 24.3 | 57.4 | 15.7 | 17.2 | 6.68 | 87.7 | 1.5 | 9.1 | 1.1 |  | 2.31 |
| Cc1c(OCC(=O)N2CCN(C)CC2)ccc2c(=O)c3ccc(OCC(=O)N4CCN(C)CC4)cc3oc12 | 20.7 | 9 | 97.8 | 257 | 71.2 | 119 | 181 | 89.2 | 95.6 | 0.7 | 3.1 | 0.6 |  |  |
| Cc1c(OCC(=O)N2CCOCC2)ccc2c(=O)c3ccc(OCC(=O)N4CCOCC4)cc3oc12 | 28 | 11.8 | > 400 | > 400 | 61 | > 400 | > 400 | > 400 | 98.7 | 0.9 | 0.4 | 0.1 |  |  |
| Cc1c(OCC(=O)N2CC(C)CC(C)C2)ccc2c(=O)c3ccc(OCC(=O)N4CC(C)CC(C)C4)cc3oc12 (stereo not given) | 15.5 | 6 | 4.76 | 8.06 | 78.9 | 6.09 | 4.59 | 6.18 | 49 | 37.5 | 12.4 | 1.1 |  | 2.04 |
| CCOC(=O)N1CCN(C(=O)COc2ccc3c(=O)c4ccc(OCC(=O)N5CCN(C(=O)OCC)CC5)c(C)c4oc3c2)CC1 | 23.2 | 11.9 | 34.1 | 64.5 | 65.5 | 8.16 | 84.9 | 53.3 | 97.1 | 1.6 | 1.1 | 0.3 | inactive |  |
| Cc1c(OCC(=O)N2C(C)CCCC2C)ccc2c(=O)c3ccc(OCC(=O)N4C(C)CCCC4C)cc3oc12 (stereo not given) | 17.6 | 6.9 | 7.1 | 7.31 | 75.7 | 7.63 | 10.6 | 4.27 | 80.7 | 7.3 | 9.8 | 2.1 |  | 3.45 |
| O=C(COc1ccc2c(=O)c3ccc(OCC(=O)N4CCOCC4)cc3oc2c1)N1CCOCC1 | 25.1 | 9.6 | > 400 | > 400 | 65.7 | > 400 | > 400 | > 400 | 97.9 | 0.5 | 0.7 | 0.9 |  |  |
